Data on 18 molecules can be found in ChEMBL document CHEMBL1147933, “Conformationally restricted homotryptamines 3. Indole tetrahydropyridines and cyclohexenylamines as selective serotonin reuptake inhibitors” (Bioorg Med Chem Lett, 2007).

Activity calls are given as the source filed them. The calls are words filed in the database; no cut-off is given here.

In experiment [1] the target is T1, Sodium-dependent serotonin transporter (Homo sapiens, UniProt P31645). Kind of experiment: Displacement of [3H]citalopram from human SERT expressed in HEK293 cells. In kind it is cell-based. The procedure, abridged: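 Membrane homogenates from HEK-293 cells stably expressing human SERT, incubated 1 h at 25 °C with 2 nM [3H]citalopram (85 Ci/mmol) and increasing test concentrations. Non-specific binding defined with 10 µM fluoxetine. Specific binding plotted against −log drug concentration, and the midpoint of the displacement curve was taken as IC50.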
T1 sequence (P31645 whole entry): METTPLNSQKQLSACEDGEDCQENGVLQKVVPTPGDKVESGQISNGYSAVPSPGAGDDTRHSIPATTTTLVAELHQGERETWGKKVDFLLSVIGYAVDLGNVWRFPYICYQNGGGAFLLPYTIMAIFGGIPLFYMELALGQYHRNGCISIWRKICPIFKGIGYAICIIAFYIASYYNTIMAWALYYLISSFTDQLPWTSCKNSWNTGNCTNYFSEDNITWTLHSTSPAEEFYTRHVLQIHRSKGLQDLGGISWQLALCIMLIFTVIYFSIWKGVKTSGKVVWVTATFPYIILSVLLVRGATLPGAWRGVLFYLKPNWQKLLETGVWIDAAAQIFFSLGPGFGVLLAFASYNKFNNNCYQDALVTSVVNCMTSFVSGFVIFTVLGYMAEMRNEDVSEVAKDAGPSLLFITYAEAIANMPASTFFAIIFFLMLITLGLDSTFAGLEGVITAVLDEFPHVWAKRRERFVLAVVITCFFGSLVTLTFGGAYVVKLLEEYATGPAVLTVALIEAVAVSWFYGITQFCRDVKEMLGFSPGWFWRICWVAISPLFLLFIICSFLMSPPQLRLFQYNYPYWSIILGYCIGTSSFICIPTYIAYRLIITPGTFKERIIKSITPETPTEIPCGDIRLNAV
(In general: Loss of bound radioactivity is the signal in a displacement assay; it reports binding, not function.)

The target of experiment [2] is T2, Sodium-dependent dopamine transporter (Homo sapiens, UniProt Q01959). Kind of experiment: Inhibition of human DAT at 1 uM.
T2 sequence (Q01959 whole entry): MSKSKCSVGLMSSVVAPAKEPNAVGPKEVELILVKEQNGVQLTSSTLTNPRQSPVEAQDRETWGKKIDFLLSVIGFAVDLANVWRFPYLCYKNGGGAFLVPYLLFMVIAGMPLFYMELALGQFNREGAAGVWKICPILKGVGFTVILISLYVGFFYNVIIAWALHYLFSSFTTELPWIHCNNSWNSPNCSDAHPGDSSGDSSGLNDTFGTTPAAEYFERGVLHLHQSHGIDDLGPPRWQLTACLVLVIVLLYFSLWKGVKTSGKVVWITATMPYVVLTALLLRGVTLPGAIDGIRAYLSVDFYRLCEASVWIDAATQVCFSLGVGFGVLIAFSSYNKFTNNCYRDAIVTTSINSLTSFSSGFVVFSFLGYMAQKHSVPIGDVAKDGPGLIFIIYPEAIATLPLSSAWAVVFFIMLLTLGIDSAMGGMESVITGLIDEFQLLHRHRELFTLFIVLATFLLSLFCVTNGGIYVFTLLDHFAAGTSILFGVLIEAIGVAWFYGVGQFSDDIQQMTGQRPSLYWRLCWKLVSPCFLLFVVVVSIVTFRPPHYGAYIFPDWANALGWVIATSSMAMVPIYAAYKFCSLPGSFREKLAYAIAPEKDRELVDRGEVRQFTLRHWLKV
The target of experiment [3] is T3, Sodium-dependent noradrenaline transporter (Homo sapiens, UniProt P23975). Kind of experiment: Inhibition of human NET at 1 uM.
T3 sequence (P23975 whole entry): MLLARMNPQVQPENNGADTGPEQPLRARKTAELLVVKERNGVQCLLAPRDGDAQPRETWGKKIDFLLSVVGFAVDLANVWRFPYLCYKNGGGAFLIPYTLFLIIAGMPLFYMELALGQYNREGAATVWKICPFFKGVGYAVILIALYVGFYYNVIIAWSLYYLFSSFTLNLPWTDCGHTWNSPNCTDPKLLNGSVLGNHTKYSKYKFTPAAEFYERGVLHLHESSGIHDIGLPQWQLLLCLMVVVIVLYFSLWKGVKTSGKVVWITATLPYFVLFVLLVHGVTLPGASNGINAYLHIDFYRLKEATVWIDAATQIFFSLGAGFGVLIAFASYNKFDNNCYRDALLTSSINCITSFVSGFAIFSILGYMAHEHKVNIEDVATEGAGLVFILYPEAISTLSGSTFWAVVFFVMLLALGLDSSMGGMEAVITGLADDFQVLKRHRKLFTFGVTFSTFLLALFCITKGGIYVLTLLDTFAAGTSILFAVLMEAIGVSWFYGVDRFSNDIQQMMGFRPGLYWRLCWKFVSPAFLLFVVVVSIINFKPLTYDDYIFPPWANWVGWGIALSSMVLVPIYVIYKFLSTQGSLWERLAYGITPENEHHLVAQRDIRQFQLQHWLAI
For experiment [4], the target named is T1, Sodium-dependent serotonin transporter. Kind of experiment: Displacement of [125I]RTI-55 from human SERT expressed in HEK293 cells. In kind it is cell-based. The procedure, abridged:
(§1)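 Membrane homogenates from HEK-293 cell lines stably transfected with the human transporter, incubated with 125I ligands: [125I]RTI-55 for SERT (260 pM) and DAT (125 pM), and custom [125I]nisoxetine for NET (300 pM). Reactions run in 384-well format and filter-harvested. IC50 taken from a 20-point concentration curve in a single experiment.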

Experiment [5] addresses T2, Sodium-dependent dopamine transporter. Kind of experiment: Displacement of [125I]RTI-55 from human DAT expressed in HEK293 cells. In kind it is cell-based. In outline:
as §1

The target of experiment [6] is T3, Sodium-dependent noradrenaline transporter. The experiment is described as follows: Displacement of [125I]Nisoxetine from human NET expressed in HEK293 cells. In kind it is cell-based. The procedure, abridged: as §1
In experiment [7] the test system is Rattus norvegicus. The experiment is described as follows: Increase in fluoxetine-induced serotonin concentration in rat frontal cortex by microdialysis at 1 mg/kg, ip. Details: dose 1 mg/kg. The experiment is classed as functional, organism-based.
The test system of experiment [8] is Rattus norvegicus. Kind of experiment: Increase in fluoxetine-induced serotonin concentration in rat frontal cortex by microdialysis at 10 mg/kg, po. Details: dose 10 mg/kg. The experiment is classed as functional, organism-based.

`CN(C)C1CC=C(c2c[nH]c3ccc(F)cc23)CC1` (stereo not given) showed a concentration for half-maximal inhibition (IC50) in experiment [1] of 14 nM. Further, the inhibition in experiment [2] worked out at 23%; in experiment [3], 35%.
Take `CN(C)C1CC=C(c2c[nH]c3ccc(Br)cc23)CC1` (stereo not given): in experiment [1], the IC50 turned out to be 5.3 nM. The inhibition stood at 95% in experiment [2] and 99% in experiment [3].
On the same counts, the results for `CN1CC=C(c2c[nH]c3ccc(C#N)cc23)CC1` are 19 nM, 56% and 15%.
With `Cc1ccc2[nH]cc(C3=CCN(C)CC3)c2c1`, the IC50 in experiment [1] was 910 nM. That is a sub-micromolar value.
For the molecule `CN(C)C1CC=C(c2c[nH]c3ccc(C#N)cc23)CC1` (stereo not given), the IC50 was 1.6 nM in experiment [1], 0.34 nM in experiment [4], 97 nM in experiment [5] and 57 nM in experiment [6]. Also, the inhibition in experiment [2] was found to be 71%; in experiment [3] it was 90%. Further, the outcome in experiment [7] and in experiment [8] was Active.
In experiment [1], `CN1CC=C(c2c[nH]c3ccc(Cl)cc23)CC1` showed an IC50 of 240 nM.
Still for that read-out and setting: then `Cc1ccc2[nH]cc(C3=CCC(N(C)C)CC3)c2c1` (stereo not given), with 770 nM.
With `CN(C)C1CC=C(c2c[nH]c3ccc(Cl)cc23)CC1` (stereo not given), in experiment [1], the concentration for half-maximal inhibition (IC50) worked out at 19 nM. For the same molecule, the values for the inhibition in experiment [2] and in experiment [3] were 16% and 34%, respectively.
`CN1CC=C(c2c[nH]c3ccc(F)cc23)CC1` showed an IC50 in experiment [1] of 160 nM. This counts as sub-micromolar.
Same read-out and setting: then `CN1CC=C(c2c[nH]c3ccccc23)CC1`, with 690 nM.
`COc1ccc2[nH]cc(C3=CCC(N(C)C)CC3)c2c1` (stereo not given) yielded an IC50 in experiment [1] of 150 nM.
`CN(C)C1CC=C(c2c[nH]c3ccccc23)CC1` (stereo not given) returned an IC50 in experiment [1] of 3.1 nM. For the same molecule, the inhibition was found to be 67% in experiment [2] and 70% in experiment [3].
For the molecule `COc1ccc2[nH]cc(C3=CCN(C)CC3)c2c1`, the IC50 in experiment [1] was found to be 730 nM.
In experiment [1], `CN(C)C1CC=C(c2c[nH]c3ccc([N+](=O)[O-])cc23)CC1` (stereo not given) came in with an IC50 of 1 nM. Moreover, the results for the inhibition in experiment [2] and in experiment [3] were 74% and 81%, respectively.
Regarding `CN1CC=C(c2c[nH]c3ccc(Br)cc23)CC1`, in experiment [1], the IC50 is 210 nM.
As for `CN(C)[C@H]1CC=C(c2c[nH]c3ccc(C#N)cc23)CC1`, the IC50 in experiment [1] came out at 0.72 nM; in experiment [4], 0.4 nM; in experiment [5], 290 nM; in experiment [6], 390 nM.
On the same counts, the results for `CN(C)[C@@H]1CC=C(c2c[nH]c3ccc(C#N)cc23)CC1` are 1.1 nM, 0.56 nM, 80 nM and 37 nM.
On to `CN1CC=C(c2c[nH]c3ccc([N+](=O)[O-])cc23)CC1`, for which, in experiment [1], the concentration for half-maximal inhibition (IC50) came out at 40 nM. Further, the figures for the inhibition in experiment [2] and in experiment [3] were 73% and 27%, respectively.

For orientation: IC50 means the concentration at which inhibition is half-maximal. A higher IC50 goes with lower potency. A word on the inhibition: it is the drop in the measured response relative to a control, in per cent. The low end stands for a response near the control, the high end for a response far below the control.
